Experimental data collected from several papers.
Compare with care: the assays were run in different laboratories.
RPS6KA3: Ribosomal protein S6 kinase alpha-3 (RPS6KA3, Homo sapiens, UniProt P51812)
RPS6KA3 N-terminal kinase domain: Ribosomal protein S6 kinase alpha-3, N-terminal kinase domain (RPS6KA3, Homo sapiens, UniProt P51812)

Structure (SMILES)	target	test	setting	endpoint	result
O=c1[nH]c2ccccc2n1C1CCN(Cc2ccc(-c3[nH]c4cc5ncnc5cc4nc3-c3ccccc3)cc2)CC1	RPS6KA3	cell-free assay	0.5 µM	remaining signal	96.6%
N#CC1(c2ccccn2)CCN(Cc2cc(C(=O)O)c(=O)n3ccccc23)CC1	Ribosomal protein S6 kinase alpha-3, C-terminal kinase domain (RPS6KA3, Homo sapiens, UniProt P51812)	cell-free assay, competition with immobilised ligand	1 µM	remaining binding	100%
Nc1ncc(-c2nc(N3CCOCC3)nc(N3CCOCC3)n2)c(C(F)F)n1	RPS6KA3 N-terminal kinase domain	binding, competition with immobilised ligand	10 µM	remaining binding	59%
Cc1nn(C)cc1-c1nc2c(N3CCN(Cc4ccc(Cl)cc4)CC3)c(Cl)cnc2[nH]1	RPS6KA3 N-terminal kinase domain	binding, competition with immobilised ligand	1 µM	remaining binding	84%
COc1cc(Nc2ncc(F)c(Nc3ccc4c(n3)NC(=O)C(C)(C)O4)n2)cc(OC)c1OC	RPS6KA3 N-terminal kinase domain	binding, competition with immobilised ligand	10 µM	inhibition	88%
Cn1cc(-c2cccc(N3CCc4c(sc5c4CC(C)(C)C5)C3=O)c2CO)cc(Nc2ccncn2)c1=O	RPS6KA3	enzyme activity, inhibitor	1 µM	inhibition	1%
CC(C)(C)c1cc(C=C(C#N)C#N)cc(Br)c1O	RPS6KA3	enzyme activity, inhibitor	0.5 µM	remaining activity	92.2%
Cn1cncc1[C@](O)(COc1ccc(C#N)cc1-c1ccc(OC(F)(F)F)cc1)c1ccc(C#N)cc1	RPS6KA3 N-terminal kinase domain	cell-free assay, competition with immobilised ligand	1 µM	remaining binding	100%
Cn1cc(-c2cc(F)cc(N3CCn4c(cc5c4CCCC5)C3=O)c2CO)cc(Nc2ccc(N3CCN(C4COC4)CC3)cn2)c1=O	RPS6KA3	enzyme activity, inhibitor	0.1 µM	inhibition	7%
